Results published in ChEMBL document CHEMBL4033721, “Design, synthesis and evaluation of indole-2-carboxamides with pan anti-mycobacterial activity” (Bioorg Med Chem, 2017).
≈ marks a conversion by molar mass, not a printed value.

Tests used:
[1] = tested on: Mycobacteroides abscessus; test: Antimycobacterial activity against Mycobacterium abscessus ATCC 19977 after 8 days by resazurin microtiter based colorimetric assay; format: functional; settings: ATCC 19977, 192 h
Outline: (§1)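 Resazurin microtiter plate MIC, read by visual scan for growth, in Mueller Hinton II broth. Strains include clinical isolates of M. abscessus complex, M. chelonae, M. avium, M. intracellulare, M. xenopi, P. aeruginosa PAO-1 and S. aureus ATCC 25923.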

[2] = tested on: Mycobacteroides abscessus; test: Antimycobacterial activity against Mycobacterium abscessus isolate DCI 21 after 8 days by resazurin microtiter based colorimetric assay; format: functional; settings: isolate DCI 21, 192 h; outline: as §1
[3] = Antimycobacterial activity against Mycobacterium massiliense isolate CIP108297 after 8 days by resazurin microtiter based colorimetric assay; format: functional, Mycobacterium abscessus subsp. massiliense; settings: Mycobacteroides abscessus, isolate CIP108297, 192 h; outline: as §1
[4] = Antimycobacterial activity against Mycobacterium massiliense isolate CRM0019 after 8 days by resazurin microtiter based colorimetric assay; format: functional, Mycobacterium abscessus subsp. massiliense; settings: Mycobacteroides abscessus, isolate CRM0019, 192 h; outline: as §1
[5] = Antimycobacterial activity against Mycobacterium bolletii ATCC 14472 after 8 days by resazurin microtiter based colorimetric assay; format: functional; settings: Mycobacteroides abscessus, ATCC 14472, 192 h; outline: as §1
Mycobacteroides chelonae = test: Antimycobacterial activity against Mycobacterium chelonae ATCC 35752 after 8 days by resazurin microtiter based colorimetric assay; format: functional; settings: ATCC 35752, 192 h; outline: as §1
[6] = tested on: Mycobacterium tuberculosis; test: Antimycobacterial activity against Mycobacterium tuberculosis H37Rv MC2-6206 after 8 days by resazurin microtiter based colorimetric assay; format: functional; settings: H37Rv MC2-6206, 192 h
Outline: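 MIC was measured by resazurin microtiter colorimetric assay with visual growth scoring. Medium was 7H9-ADC–0.05% tyloxapol with 0.2% casaminoacids, 48 µg/ml pantothenate and 50 µg/ml L-leucine.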

[7] = tested on: Mycolicibacterium smegmatis; test: Antimycobacterial activity against Mycobacterium smegmatis isolate MC2 155 after 8 days by resazurin microtiter based colorimetric assay; format: functional; settings: str. MC2 155, 192 h
Mycobacterium avium = test: Antimycobacterial activity against Mycobacterium avium isolate 104 after 8 days by resazurin microtiter based colorimetric assay; format: functional; settings: isolate 104, 192 h
Outline: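 M. avium 104 MICs were read by resazurin microtiter colorimetric assay in 96-well plates, with growth scored visually, in Mueller Hinton II medium.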

[8] = tested on: Mycobacterium avium-intracellulare; test: Antimycobacterial activity against Mycobacterium avium-intracellulare isolate 1956 after 8 days by resazurin microtiter based colorimetric assay; format: functional; settings: isolate 1956, 192 h; outline: as §1
Mycobacterium xenopi = test: Antimycobacterial activity against wild type Mycobacterium xenopi isolate 4042 after 8 days by resazurin microtiter based colorimetric assay; format: functional; settings: isolate 4042, 192 h; outline: as §1
Pseudomonas aeruginosa = test: Antibacterial activity against Pseudomonas aeruginosa PAO1 after 8 days by resazurin microtiter based colorimetric assay; format: functional; settings: PAO1, 192 h; outline: as §1
Staphylococcus aureus = test: Antibacterial activity against Staphylococcus aureus ATCC 25923 after 8 days by resazurin microtiter based colorimetric assay; format: functional; settings: ATCC 25923, 192 h; outline: as §1
[9] = tested on: Mycobacteroides abscessus; test: Bactericidal activity against Mycobacterium abscessus after 8 days by resazurin microtiter based colorimetric assay; format: functional
Outline: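 MBC90 found by subculturing from the MIC wells onto 7H11 agar. Value is the lowest concentration cutting CFU by 90% versus the inoculum.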

SMILES	MIC [1] [µg/mL]	MIC [2] [µg/mL]	MIC [3] [µg/mL]	MIC [4] [µg/mL]	MIC [5] [µg/mL]	MIC (Mycobacteroides chelonae) [µg/mL]	MIC [6] [µg/mL]	MIC [7] [µg/mL]	MIC (Mycobacterium avium) [µg/mL]	MIC [8] [µg/mL]	MIC (Mycobacterium xenopi) [µg/mL]	MIC (Pseudomonas aeruginosa) [µg/mL]	MIC (Staphylococcus aureus) [µg/mL]	MBC90 [9] [µg/mL]
CC(NC(=O)c1cc2ccccc2[nH]1)C12CC3CC(CC(C3)C1)C2 (stereo not drawn)	16 (≈ 49.6 µM)	16 (≈ 49.6 µM)	8 (≈ 24.8 µM)	8 (≈ 24.8 µM)	16 (≈ 49.6 µM)	2 (≈ 6.2 µM)	> 5	> 20	> 32	32 (≈ 99.2 µM)	8 (≈ 24.8 µM)			
Cc1cc(C)c2cc(C(=O)NC3CCCC3)[nH]c2c1	4 (≈ 15.6 µM)	4 (≈ 15.6 µM)	8 (≈ 31.2 µM)	8 (≈ 31.2 µM)	2 (≈ 7.8 µM)	2 (≈ 7.8 µM)	2.5 (≈ 9.75 µM)	5 (≈ 19.5 µM)	> 32	> 32	8 to 16 (≈ 31.2 to 62.4 µM)			
CCCCCCCNC(=O)c1cc2c(C)cc(C)cc2[nH]1	> 32	> 32	> 32	> 32	32 (≈ 112 µM)	> 32	> 5	5 (≈ 17.5 µM)	> 32	> 32	> 32			
CC1CCC(NC(=O)c2cc3ccccc3[nH]2)CC1 (mixture of isomers)	> 32	> 32	16	16	16	16	5	12.5	> 32	> 32	16			
Cc1cc(C)c2cc(C(=O)NC3CCC(C)CC3)[nH]c2c1 (mixture of isomers)	≤ 0.06	≤ 0.06	≤ 0.06	≤ 0.06	≤ 0.06	≤ 0.06	0.31	> 20	> 32	> 32	0.5 to 1	> 160	> 160	0.03
O=C(NC1CCCC1)c1cc2ccccc2[nH]1	> 32	> 32	> 32	> 32	> 32	> 32	> 10	> 25						
Cc1cc(C)c2cc(C(=O)NCc3cccc(Cl)c3)[nH]c2c1	> 32	> 32	> 32	> 32	> 32	> 32	> 5	> 20						
O=C(NC1CCCCC1)c1cc2ccccc2[nH]1	> 32	> 32	> 32	> 32	> 32	> 32	> 10	> 25						
O=C(NC1C2CC3CC(C2)CC1C3)c1cc2ccccc2[nH]1 (stereo not drawn)	> 32	> 32	> 32	32 (≈ 109 µM)	32 (≈ 109 µM)	> 32	0.39 (≈ 1.32 µM)	> 25	> 32	> 32	2 (≈ 6.79 µM)			
CCCCCCCCNC(=O)c1cc2ccccc2[nH]1	> 32	> 32	> 32	> 32	> 32	> 32	> 10	> 25						
Cc1cc(C)c2cc(C(=O)NCC34CC5CC(CC(C5)C3)C4)[nH]c2c1	> 32	> 32	> 32	> 32	> 32	> 32	0.16 (≈ 0.476 µM)	> 20	> 32	> 32	1 (≈ 2.97 µM)			
CCC12CC3CC(C1)CC(NC(=O)c1cc4c(C)cc(C)cc4[nH]1)(C3)C2	> 32	> 32	> 32	> 32	> 32	> 32	0.039 (≈ 0.111 µM)	> 20	> 32	> 32	> 32			
Cc1cc(C)c2cc(C(=O)NC3C4CC5CC(C4)CC3C5)[nH]c2c1 (stereo not drawn)	> 32	> 32	> 32	> 32	> 32	> 32	0.04 (≈ 0.124 µM)	> 20	> 32	> 32	0.5 to 1 (≈ 1.55 to 3.1 µM)			
O=C(NC1CCCCCC1)c1cc2ccccc2[nH]1	> 32	> 32	> 32	> 32	> 32	> 32	> 5	> 20						
C[C@H]1CC[C@H](NC(=O)c2cc3ccccc3[nH]2)CC1	> 32	> 32	> 32	> 32	> 32	> 32	> 10	> 25						
CCCCCCCCNC(=O)c1cc2c(C)cc(C)cc2[nH]1	> 32	> 32	> 32	> 32	> 32	> 32	> 20	2.5 to 5 (≈ 8.32 to 16.6 µM)	> 32	> 32	> 32			
Cc1cc(C)c2cc(C(=O)N[C@H]3CC[C@H](C)CC3)[nH]c2c1	≤ 0.06	≤ 0.06	≤ 0.06	≤ 0.06	≤ 0.06	≤ 0.06	0.31 (≈ 1.09 µM)	> 20	> 32	> 32	0.25 to 1 (≈ 0.879 to 3.52 µM)			
O=C(NCC12CC3CC(CC(C3)C1)C2)c1cc2ccccc2[nH]1	2 (≈ 6.48 µM)	2 (≈ 6.48 µM)	2 (≈ 6.48 µM)	> 32	2 (≈ 6.48 µM)	1 (≈ 3.24 µM)	> 5	> 20	> 32	> 32	4 (≈ 13 µM)			
CCCCCCCNC(=O)c1cc2ccccc2[nH]1	> 32	> 32	> 32	> 32	> 32	> 32	> 10	> 25						
O=C(NCc1cccc(Cl)c1)c1cc2ccccc2[nH]1	> 32	> 32	> 32	> 32	> 32	> 32	> 5	> 20						
CCC12CC3CC(C1)CC(NC(=O)c1cc4ccccc4[nH]1)(C3)C2	> 32	> 32	> 32	> 32	> 32	> 32	1.25 (≈ 3.88 µM)	> 20	> 32	> 32	1 to 2 (≈ 3.1 to 6.2 µM)			
Cc1cc(C)c2cc(C(=O)NC3CCCCC3)[nH]c2c1	0.5 (≈ 1.85 µM)	0.25 (≈ 0.925 µM)	0.25 (≈ 0.925 µM)	0.25 (≈ 0.925 µM)	0.25 (≈ 0.925 µM)	0.25 (≈ 0.925 µM)	0.625 (≈ 2.31 µM)	2.5 (≈ 9.25 µM)	> 32	> 32	1 to 2 (≈ 3.7 to 7.4 µM)			
Cc1cc(C)c2cc(C(=O)NC3CCCCCC3)[nH]c2c1	≤ 0.06	≤ 0.06	≤ 0.06	≤ 0.06	≤ 0.06	≤ 0.06	0.08 (≈ 0.281 µM)	0.625 (≈ 2.2 µM)	2 (≈ 7.03 µM)	4 (≈ 14.1 µM)	0.06 to 0.12 (≈ 0.211 to 0.422 µM)	> 160	> 160	0.015 (≈ 0.0527 µM)
O=C(NC1CCCCCCC1)c1cc2ccccc2[nH]1	> 32	> 32	> 32	32 (≈ 118 µM)	32 (≈ 118 µM)	> 32	0.39 (≈ 1.44 µM)	25 (≈ 92.5 µM)	> 32	> 32	2 (≈ 7.4 µM)			
Cc1cc(C)c2cc(C(=O)NC(C)C34CC5CC(CC(C5)C3)C4)[nH]c2c1 (stereo not drawn)	16 (≈ 45.6 µM)	> 32	8 (≈ 22.8 µM)	8 (≈ 22.8 µM)	16 (≈ 45.6 µM)	16 (≈ 45.6 µM)	0.31 (≈ 0.884 µM)	> 20	> 32	> 32	> 32			
Cc1cc(C)c2cc(C(=O)NC34CC5CC(CC(C5)C3)C4)[nH]c2c1	> 32	32 (≈ 99.2 µM)	> 32	> 32	> 32	> 32	0.0195 (≈ 0.0605 µM)	1.25 to 2.5 (≈ 3.88 to 7.75 µM)	> 32	> 32	> 32			
